Laboratory results taken from ChEMBL document CHEMBL1275306, “Synthesis and cytotoxicity evaluation of 1-[3-(9H-carbazol-4-yloxy)-2-hydroxypropyl]-3-aryl-1H-pyrazole-5-carboxylic acid derivatives” (Eur J Med Chem, 2010).
The source made the active and inactive calls.

What was measured:
Format in all cases: functional, cell-based
[1] = tested on: A549; test: Cytotoxicity against human A549 cells after 48 hrs by SRB assay
Outline: (§1)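 Cells grown in minimal essential medium with 10% FBS, penicillin and streptomycin, then exposed in triplicate to […] test agent or doxorubicin for 48 h at 37 °C under 5% CO2. Cells fixed with cold TCA, stained with 0.4% SRB in 1% acetic acid; bound dye dissolved in buffer, OD read at 565 nm. Viability expressed as % of untreated cells; IC50 by non-linear regression.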

[2] = tested on: SK-N-SH; test: Cytotoxicity against human SK-N-SH cells at 0.1 to 5 uM by SRB assay; details: TDE = time-dependent effect; outline: as §1
[3] = tested on: MCF7; test: Cytotoxicity against human MCF7 cells after 48 hrs by SRB assay; outline: as §1
[4] = tested on: SK-N-SH; test: Cytotoxicity against human SK-N-SH cells after 48 hrs by SRB assay; outline: as §1
[5] = tested on: SK-N-SH; test: Cytotoxicity against human SK-N-SH cells at 0.5 uM after 48 hrs by SRB assay
[6] = tested on: A549; test: Cytotoxicity against human A549 cells at 0.1 to 5 uM by SRB assay; details: TDE = time-dependent effect; outline: as §1
[7] = tested on: MCF7; test: Cytotoxicity against human MCF7 cells at 0.1 to 5 uM by SRB assay; details: TDE = time-dependent effect; outline: as §1
[8] = tested on: SK-N-SH; test: Cytotoxicity against human SK-N-SH cells at 5 uM after 48 hrs by SRB assay; outline: as §1
[9] = tested on: SK-N-SH; test: Cytotoxicity against human SK-N-SH cells at 0.1 uM after 48 hrs by SRB assay; outline: as §1

Measured: Activity

Cc1ccc(-c2cc(C(=O)O)n(CC(O)COc3cccc4[nH]c5ccccc5c34)n2)cc1 (stereo not drawn)
active: [1] Dose-dependent effect | [2] tde | [3] Dose-dependent effect | [4] Dose-dependent effect | [5] | [6] tde | [7] tde

O=C(O)c1cc(-c2ccccc2[N+](=O)[O-])nn1CC(O)COc1cccc2[nH]c3ccccc3c12 (stereo not drawn)
active: [1] Dose-dependent effect | [2] tde | [3] Dose-dependent effect | [4] Dose-dependent effect | [5] | [6] tde | [7] tde

COc1ccc(-c2cc(C(=O)O)n(CC(O)COc3cccc4[nH]c5ccccc5c34)n2)cc1 (stereo not drawn)
active: [8] | [1] Dose-dependent effect | [2] tde | [3] Dose-dependent effect | [4] Dose-dependent effect | [5] | [6] tde | [7] tde

Cc1cccc(-c2cc(C(=O)O)n(CC(O)COc3cccc4[nH]c5ccccc5c34)n2)c1 (stereo not drawn)
active: [8] | [1] Dose-dependent effect | [9] | [2] tde | [3] Dose-dependent effect | [4] Dose-dependent effect | [5] | [6] tde | [7] tde

COc1cccc(-c2cc(C(=O)O)n(CC(O)COc3cccc4[nH]c5ccccc5c34)n2)c1 (stereo not drawn)
active: [1] Dose-dependent effect | [2] tde | [3] Dose-dependent effect | [4] Dose-dependent effect | [5] | [6] tde | [7] tde

O=C(O)c1cc(-c2cccc([N+](=O)[O-])c2)nn1CC(O)COc1cccc2[nH]c3ccccc3c12 (stereo not drawn)
active: [1] Dose-dependent effect | [2] tde | [3] Dose-dependent effect | [4] Dose-dependent effect | [5] | [6] tde | [7] tde

O=C(O)c1cc(-c2ccc([N+](=O)[O-])cc2)nn1CC(O)COc1cccc2[nH]c3ccccc3c12 (stereo not drawn)
active: [1] Dose-dependent effect | [2] tde | [3] Dose-dependent effect | [4] Dose-dependent effect | [5] | [6] tde | [7] tde

COc1cccc2c1C(=O)c1c(O)c3c(c(O)c1C2=O)C[C@@](O)(C(=O)CO)C[C@@H]3O[C@H]1C[C@H](N)[C@H](O)[C@H](C)O1
active: [1] Dose-dependent effect | [2] tde | [3] Dose-dependent effect | [4] Dose-dependent effect | [6] tde | [7] tde
